Experimental data published in ChEMBL document CHEMBL4229342, “Synthesis of novel proxyphylline derivatives with dual Anti-Candida albicans and anticancer activity” (Eur J Med Chem, 2018).

Legend:
Format in all cases: functional
CCRF-CEM [1] = assay: Antiproliferative activity against human CCRF-CEM cells assessed as cell viability at 25 uM after 72 hrs by MTT assay; conditions: read-out: Activity
Procedure, shortened: (§1)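 MTT viability assay in CCRF-CEM and MCF-7 cells after 72 h exposure at 25, 50, 100 and 200 µM. Results are relative to control cells without inhibitor in 0.5% DMSO. Done in triplicate; values are means ± SD of three independent experiments.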

CCRF-CEM [2] = assay: Antiproliferative activity against human CCRF-CEM cells assessed as cell viability at 50 uM after 72 hrs by MTT assay; conditions: read-out: Activity; procedure, shortened: as §1
CCRF-CEM [3] = assay: Antiproliferative activity against human CCRF-CEM cells assessed as cell viability at 100 uM after 72 hrs by MTT assay; conditions: read-out: Activity; procedure, shortened: as §1
CCRF-CEM [4] = assay: Antiproliferative activity against human CCRF-CEM cells assessed as cell viability at 200 uM after 72 hrs by MTT assay; conditions: read-out: Activity; procedure, shortened: as §1
MCF7 [5] = assay: Antiproliferative activity against human MCF7 cells assessed as cell viability at 25 uM after 72 hrs by MTT assay; conditions: MCF7, 72 h, read-out: Activity; procedure, shortened: as §1
MCF7 [6] = assay: Antiproliferative activity against human MCF7 cells assessed as cell viability at 50 uM after 72 hrs by MTT assay; conditions: MCF7, 72 h, read-out: Activity; procedure, shortened: as §1
MCF7 [7] = assay: Antiproliferative activity against human MCF7 cells assessed as cell viability at 100 uM after 72 hrs by MTT assay; conditions: MCF7, 72 h, read-out: Activity; procedure, shortened: as §1
MCF7 [8] = assay: Antiproliferative activity against human MCF7 cells assessed as cell viability at 200 uM after 72 hrs by MTT assay; conditions: MCF7, 72 h, read-out: Activity; procedure, shortened: as §1
Candida albicans [9] = assay: Growth inhibition of Candida albicans ATCC 90028 at 16 ug/ml incubated for 18 hrs at 35 degC by broth microdilution method relative to control; conditions: ATCC 90028, 18 h, read-out: GI
Candida albicans [10] = assay: Growth inhibition of Candida albicans ATCC 90028 at 16 ug/ml incubated for 48 hrs at 35 degC by broth microdilution method relative to control; conditions: ATCC 90028, 48 h, read-out: GI
Candida albicans [11] = assay: Growth inhibition of Candida albicans ATCC 90028 at 8 ug/ml incubated for 18 hrs at 35 degC by broth microdilution method relative to control; conditions: ATCC 90028, 18 h, read-out: GI
Candida albicans [12] = assay: Growth inhibition of Candida albicans ATCC 90028 at 8 ug/ml incubated for 48 hrs at 35 degC by broth microdilution method relative to control; conditions: ATCC 90028, 48 h, read-out: GI
Candida albicans [13] = assay: Growth inhibition of Candida albicans ATCC 90028 at 4 ug/ml incubated for 18 hrs at 35 degC by broth microdilution method relative to control; conditions: ATCC 90028, 18 h, read-out: GI
Candida albicans [14] = assay: Growth inhibition of Candida albicans ATCC 90028 at 8 ug/ml incubated for 4 hrs at 35 degC by broth microdilution method relative to control; conditions: ATCC 90028, 4 h, read-out: GI
Candida albicans [15] = assay: Growth inhibition of Candida albicans ATCC 90028 at 2 ug/ml incubated for 18 hrs at 35 degC by broth microdilution method relative to control; conditions: ATCC 90028, 18 h, read-out: GI
Candida albicans [16] = assay: Growth inhibition of Candida albicans ATCC 90028 at 2 ug/ml incubated for 4 hrs at 35 degC by broth microdilution method relative to control; conditions: ATCC 90028, 4 h, read-out: GI
Candida albicans [17] = assay: Growth inhibition of Candida albicans ATCC 90028 at 1 ug/ml incubated for 18 hrs at 35 degC by broth microdilution method relative to control; conditions: ATCC 90028, 18 h, read-out: GI
Candida albicans [18] = assay: Growth inhibition of Candida albicans ATCC 90028 at 1 ug/ml incubated for 4 hrs at 35 degC by broth microdilution method relative to control; conditions: ATCC 90028, 4 h, read-out: GI
Candida albicans [19] = assay: Growth inhibition of Candida albicans ATCC 90028 at 0.5 ug/ml incubated for 18 hrs at 35 degC by broth microdilution method relative to control; conditions: ATCC 90028, 18 h, read-out: GI
Candida albicans [20] = assay: Growth inhibition of Candida albicans ATCC 90028 at 0.5 ug/ml incubated for 4 hrs at 35 degC by broth microdilution method relative to control; conditions: ATCC 90028, 4 h, read-out: GI
Candida albicans [21] = assay: Growth inhibition of Candida albicans ATCC 90028 at 0.25 ug/ml incubated for 18 hrs at 35 degC by broth microdilution method relative to control; conditions: ATCC 90028, 18 h, read-out: GI
Candida albicans [22] = assay: Growth inhibition of Candida albicans ATCC 90028 at 0.25 ug/ml incubated for 4 hrs at 35 degC by broth microdilution method relative to control; conditions: ATCC 90028, 4 h, read-out: GI
Candida albicans [23] = assay: Growth inhibition of Candida albicans ATCC 90028 at 0.125 ug/ml incubated for 18 hrs at 35 degC by broth microdilution method relative to control; conditions: ATCC 90028, 18 h, read-out: GI
Candida albicans [24] = assay: Growth inhibition of Candida albicans ATCC 90028 at 0.125 ug/ml incubated for 4 hrs at 35 degC by broth microdilution method relative to control; conditions: ATCC 90028, 4 h, read-out: GI
Candida albicans [25] = assay: Growth inhibition of Candida albicans ATCC 90028 at 0.0625 ug/ml incubated for 18 hrs at 35 degC by broth microdilution method relative to control; conditions: ATCC 90028, 18 h, read-out: GI
Candida albicans [26] = assay: Growth inhibition of Candida albicans ATCC 90028 at 0.0625 ug/ml incubated for 4 hrs at 35 degC by broth microdilution method relative to control; conditions: ATCC 90028, 4 h, read-out: GI
Candida albicans [27] = assay: Growth inhibition of Candida albicans ATCC 90028 at 0.0313 ug/ml incubated for 18 hrs at 35 degC by broth microdilution method relative to control; conditions: ATCC 90028, 18 h, read-out: GI
Candida albicans [28] = assay: Growth inhibition of Candida albicans ATCC 90028 at 0.0313 ug/ml incubated for 4 hrs at 35 degC by broth microdilution method relative to control; conditions: ATCC 90028, 4 h, read-out: GI
Candida albicans [29] = assay: Fungicidal activity against Candida albicans ATCC 90028 assessed as log reduction in cell viability at 16 ug/ml after 48 hrs at 35 degC
Procedure, shortened: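 MFC assay on C. albicans ATCC 90028 following M27-A3, at the molar equivalent of 16 µg/mL. CFU of treated cells were compared with CFU of the untreated inoculum. Activity is given as lg R = lg CFU/mL control − lg CFU/mL treated, and lg R ≥3 was defined as fungicidal. Values are means of two independent experiments.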

Row | Structure (SMILES) | viability at 25 µM (CCRF-CEM [1]) [%] | viability at 50 µM (CCRF-CEM [2]) [%] | viability at 100 µM (CCRF-CEM [3]) [%] | viability at 200 µM (CCRF-CEM [4]) [%] | viability at 25 µM (MCF7 [5]) [%] | viability at 50 µM (MCF7 [6]) [%] | viability at 100 µM (MCF7 [7]) [%] | viability at 200 µM (MCF7 [8]) [%] | inhibition of growth at 16 µg/mL (Candida albicans [9]) [%] | inhibition of growth at 16 µg/mL (Candida albicans [10]) [%] | inhibition of growth at 8 µg/mL (Candida albicans [11]) [%] | inhibition of growth at 8 µg/mL (Candida albicans [12]) [%] | inhibition of growth at 4 µg/mL (Candida albicans [13]) [%] | inhibition of growth at 8 µg/mL (Candida albicans [14]) [%] | inhibition of growth at 2 µg/mL (Candida albicans [15]) [%] | inhibition of growth at 2 µg/mL (Candida albicans [16]) [%] | inhibition of growth at 1 µg/mL (Candida albicans [17]) [%] | inhibition of growth at 1 µg/mL (Candida albicans [18]) [%] | inhibition of growth at 0.5 µg/mL (Candida albicans [19]) [%] | inhibition of growth at 0.5 µg/mL (Candida albicans [20]) [%] | also measured
1 | CC(Cn1cnc2c1c(=O)n(C)c(=O)n2C)OC(=O)CC(=O)c1ccc(F)cc1 (configuration not stated) | 83.5 | 51.1 | 43.8 | 20.1 | 88.5 | 77.9 | 83.8 | 76.8 | 100 | 99.7 | 99.8 | 99.3 | 100 | 99.4 | 100 | 99.3 | 100 | 100 | 99.7 | 99.3 | inhibition of growth at 0.25 µg/mL (Candida albicans [21]): 99.7%; inhibition of growth at 0.25 µg/mL (Candida albicans [22]): 99.3%; inhibition of growth at 0.125 µg/mL (Candida albicans [23]): 99.8%; inhibition of growth at 0.125 µg/mL (Candida albicans [24]): 99.5%; inhibition of growth at 0.0625 µg/mL (Candida albicans [25]): 99.9%; inhibition of growth at 0.0625 µg/mL (Candida albicans [26]): 99.3%; inhibition of growth at 0.0313 µg/mL (Candida albicans [27]): 99.7%; inhibition of growth at 0.0313 µg/mL (Candida albicans [28]): 98.9%; log(activity) (Candida albicans [29]): 0.9
2 | CC(Cn1cnc2c1c(=O)n(C)c(=O)n2C)OCc1cn(-c2cccc3ccccc23)nn1 (configuration not stated) | 90 | 67.7 | 34.2 | 4.1 | 93.5 | 91.9 | 93.3 | 77 | 99.6 | 99.1 | 99.9 | 99.6 | 99.8 | 99.6 | 99.8 | 99.2 | 99.7 | 99.5 | 99.7 | 99.3 | inhibition of growth at 0.25 µg/mL (Candida albicans [21]): 99.8%; inhibition of growth at 0.25 µg/mL (Candida albicans [22]): 99.5%; inhibition of growth at 0.125 µg/mL (Candida albicans [23]): 100%; inhibition of growth at 0.125 µg/mL (Candida albicans [24]): 99.7%; inhibition of growth at 0.0625 µg/mL (Candida albicans [25]): 100%; inhibition of growth at 0.0625 µg/mL (Candida albicans [26]): 99.8%; inhibition of growth at 0.0313 µg/mL (Candida albicans [27]): 99.9%; inhibition of growth at 0.0313 µg/mL (Candida albicans [28]): 99.1%; log(activity) (Candida albicans [29]): 0.5
3 | CC(Cn1cnc2c1c(=O)n(C)c(=O)n2C)OC(=O)C1c2ccccc2-c2ccccc21 (configuration not stated) | 41.5 | 2.8 | 0.1 | 2.3 | 101 | 85.1 | 63.5 | 28.3 | 99.8 | 99.3 | 99.8 | 99.4 | 100 | 99.4 | 100 | 99.4 | 99.8 | 99.3 | 99.8 | 99.1 | inhibition of growth at 0.25 µg/mL (Candida albicans [21]): 99.9%; inhibition of growth at 0.25 µg/mL (Candida albicans [22]): 99%; inhibition of growth at 0.125 µg/mL (Candida albicans [23]): 99.7%; inhibition of growth at 0.125 µg/mL (Candida albicans [24]): 98.9%; inhibition of growth at 0.0625 µg/mL (Candida albicans [25]): 99.7%; inhibition of growth at 0.0625 µg/mL (Candida albicans [26]): 99%; inhibition of growth at 0.0313 µg/mL (Candida albicans [27]): 99.8%; inhibition of growth at 0.0313 µg/mL (Candida albicans [28]): 99.3%; log(activity) (Candida albicans [29]): 0.8
